# Screening results from PubChem.
# A selection: hits, their analogues and other compounds. The true share with any hit is near 2.3%.
# TAAR1 ag – agonists of human TAAR1; activation, % at 3 µM; CHO RD-HGA16 TAAR1, Fluo-8 calcium fluorescence; vehicle wells 0%, saturating PEA agonist 100%; 360,000 tested, 0.99% active; Q96RJ0;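 active = activation above the mean activation of all test compounds in the run plus 3 SD, cut at about 38% in these data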
# Target sequence (Q96RJ0 whole entry, looked up): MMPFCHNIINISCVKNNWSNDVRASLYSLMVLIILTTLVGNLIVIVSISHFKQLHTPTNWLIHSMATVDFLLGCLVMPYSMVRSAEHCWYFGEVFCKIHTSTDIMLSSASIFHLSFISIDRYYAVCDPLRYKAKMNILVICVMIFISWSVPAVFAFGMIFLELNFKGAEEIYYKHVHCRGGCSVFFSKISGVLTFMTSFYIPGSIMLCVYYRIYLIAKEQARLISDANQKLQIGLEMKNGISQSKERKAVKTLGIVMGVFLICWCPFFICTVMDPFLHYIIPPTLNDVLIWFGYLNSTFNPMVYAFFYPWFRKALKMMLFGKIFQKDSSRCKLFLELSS
#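 Signal – calcium-sensitive Fluo-8 signal, excitation 470-495, emission 515-575 nm · System – RD-HGA16 (CHO) cells co-expressing Gα16 and hTAAR1 · Incubation – 17-24 h seeding, 75 min 37 °C dye, 30 min RT · Compound dosing – 3 µM single concentration · Repeats – no replicates (n 1)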
# TAAR1 antagonist – human TAAR1 antagonism | Q96RJ0 | CHO RD-HGA16 TAAR1, Fluo-8 calcium fluorescence, antagonist | inhibition, % at 3 µM | 360,000 tested, 1.5% active;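 active = inhibition above a per-plate cutoff, the mean inhibition of test compounds on that plate plus 3 SD, cut at about 49% in these data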;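 also: 0% = DMSO plus EC80 beta-PEA response and 100% = DMSO alone without agonist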
#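 Assay system: CHO-derived RD-HGA16 cells stably expressing human TAAR1 plus Gα16. Timing: 140 s kinetic read after compound, 140 s after agonist. Technique: kinetic Fluo-8 calcium fluorescence measurement. Measure: % inhibition of agonist calcium response.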
# OXTR agonist – agonists of human oxytocin receptor | 320,000 tested, 0.32% active | P30559 | activation, % at 3 µM | CHO-OTR cells, Fluo-8 calcium fluorescence; normalized: DMSO 0%, oxytocin 100% | AID 2435;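 active = activation above the mean of all tested compounds plus 3 SD, cutoff set per screening run, cut at about 20% in these data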;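 also: peak over basal fluorescence ratio from a 100 s FLIPR kinetic read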
# V1aR counter – counter-screen for oxytocin receptor agonists: human V1a receptor agonists; CHO-V1R cells, Fluo-8 calcium fluorescence, agonist mode; 0% DMSO, 100% 3 nM vasopressin; AID 2797; P37288; activation, % at 3 µM; 320,000 tested, 0.25% active;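 active = activation above the mean activation of all tested compounds plus 3 SD, per screening run, cut at about 20% in these data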;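 also: signal is peak over basal fluorescence ratio across a 100 second FLIPR read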
# OXTR potentiator – human OXTR potentiation; P30559; CHO-OTR cells, Fluo-8 calcium fluorescence, potentiator mode; 0% = oxytocin EC15, 100% = EC100; activation, % at 3 µM; 320,000 tested, 0.061% active;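 active = activation above that plate's cutoff, the mean activation of tested compounds plus 3 SD, cut at about 6.6% in these data, passing the limit was not always enough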;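 also: 100% uses oxytocin at 75 nM as the full agonist control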
#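 System: human OTR in CHO cells; Also added: sub-maximal oxytocin, roughly EC15; Timing: compound 6 min at room temperature before oxytocin, 100 s read; Technique: Fluo-8 intracellular calcium fluorescence, ex 470-495, em 515-575 nm; Controls: oxytocin EC15 low and EC100 high; Replication: singlicate.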
# Active calls of the source: *; x = no result given.
SMILES,TAAR1 ag,TAAR1 antagonist,OXTR agonist,V1aR counter,OXTR potentiator
O=C(Nc1ccc(N2CCN(C(=O)c3ccccc3F)CC2)cc1)c1cncc(Br)c1,8,52*,4,11,-14
O=[N+]([O-])c1ccccc1CCO,8,-27,x,x,x
COc1ccc(-c2cc(C3CCN(Cc4cccc(C(F)(F)F)c4)CC3)[nH]n2)cc1,11,-26,4,4,-14
COc1ccc(CCn2c(C)cc(C(=O)COC(=O)c3ccc(O)cc3O)c2C)cc1,10,65*,x,x,x
O=C(c1ccc(N2CCN(C(=O)c3ccc(F)cc3F)CC2)cc1)c1cccc(F)c1,4,63*,2,10,-5
O=C(c1ccccc1)N1CCCC(C(=O)N2CCCCC2)C1 (centres undefined),0,1,1,0,0
Cc1nn(-c2ccccc2)c(C)c1NC(=O)COC(=O)c1ccc(Cl)c(S(N)(=O)=O)c1,13,53*,1,1,-9
COc1ccc(NC(=O)c2ccccc2SCc2ccccc2)cc1,1,11,x,x,x
COc1ccc(C(C#N)c2nc3ccccc3nc2Cl)cc1 (centres undefined),1,-3,x,x,x
CS(=O)(=O)Nc1cccc(NC(=O)c2cccc3c(-c4cccc(C(N)=O)c4)coc23)c1,8,66*,x,x,x
O=C(c1ccc(Cl)c(S(=O)(=O)N2CCc3ccccc32)c1)N1CCN(c2ccccc2O)CC1,22,61*,0,2,-6
CC(C)(C)C(=O)Nc1ccccc1C(=O)Nc1cccnc1,-1,-18,1,-1,4
O=C(CCN1C(=O)NC2(CCCC2)C1=O)Nc1ccc(-c2nc3ccccc3s2)cc1,28,68*,13,9,-10
CCN(C[C@H]1N[C@@](CC)(C(=O)OC)[C@H]2C(=O)N(Cc3ccccc3)C(=O)[C@@H]12)C(=O)c1ccc(C(C)(C)C)cc1,13,54*,-3,-2,-3
C=CCC[C@@H](Cc1ccc(F)cc1)C(=O)OC[C@@H](Cc1c[nH]c2ccccc12)NC(=O)[C@H](CC=C)CC(=O)N(CCO)Cc1ccccc1,5,60*,1,-1,-9
CCc1c(C)nc(SCC(=O)Nc2cccc(Br)c2)[nH]c1=O,8,5,4,4,-8
CC(C)(C)OC(=O)N1CCCC(C(=O)Nc2cccc(C(=O)NCCc3ccccc3)c2)C1 (centres undefined),13,49*,x,x,x
CCOc1ccccc1CNCCNCC(C)O (centres undefined),0,-4,0,1,-1
Cc1cccc(OCc2nnc(SCc3cc(=O)[nH]c4ccccc34)n2-c2ccccc2)c1,-4,-4,-1,4,-7
CCOC(=O)N1CCN(C(=O)CN(c2ccc(C)cc2)S(=O)(=O)c2c(C)noc2C)CC1,7,-6,0,6,-3
N#Cc1cc([N+](=O)[O-])ccc1N1CCN(c2ccccc2O)CC1,17,52*,3,3,-25
O=C(Nc1ccc(F)cc1)Nc1ccc(S(=O)(=O)N2CCCC2)cc1,48*,51*,16,12,-14
CCC(C)NC(=O)c1n[nH]c(=O)c2ccccc12 (centres undefined),3,-17,0,-1,-1
Cc1c(C(=O)NCc2ccc(F)cc2)oc2ccc(S(=O)(=O)N3CCOCC3)cc12,20,48,2,4,-7
Cc1c(C(=O)N(C)c2cccc(Cl)c2)cnn1-c1ccccc1,9,-14,-1,-2,-23
c1ccc(C2CC(c3ccccc3)n3c(nc4ccccc43)N2)cc1 (centres undefined),3,-23,0,1,5
COc1ccc(C(=O)CSc2nc3ccccc3n2CC(=O)c2ccccc2)cc1,19,59*,3,2,-10
CCc1ccc(OCC(=O)NNC(=S)NC(=O)C2CC2)c(Br)c1,40*,9,x,x,x
O=C(O)c1ccc(NC2OC[C@@H](O)[C@H](O)[C@H]2O)cc1 (some centres undefined),4,-17,0,0,1
Cc1ccc(Cn2ncc(C)c2N)o1,13,-3,1,0,2
